Active and inactive are the calls of the source. The rule behind the calls is not given here.
How the values were obtained:
[1] = system: SK-BR-3; test: Inhibition of HSP70-mediated antiapoptotic activity in human SKBR3 cells assessed as increase in caspase-3 activity after 24 hrs by Western blot analysis; format: cell-based
[2] = biological target: Heat shock protein HSP 90-beta (Homo sapiens) (UniProt P08238); test: Inhibition of HSP90-mediated antiapoptotic activity in human NCI-H526 cells assessed as release of Apaf-1 from chaperon complex at 20 uM after 1 hr by Western blot analysis; format: cell-based
Outline: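 NCI-H526 cells treated with 20 µM for the indicated times. Complexes immunoprecipitated with Apaf-1 or caspase-9 antibodies, with control IgG alongside. Co-precipitated proteins identified by western blot.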

[3] = biological target: Heat shock protein HSP 90-beta (Homo sapiens) (UniProt P08238); test: Inhibition of HSP90-mediated antiapoptotic activity in human NCI-H526 cells assessed as induction of caspase-9 cleavage at 10 uM after 24 hrs by Western blot analysis; format: cell-based
Outline: (§1)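 NCI-H526 cells at 60–70% confluence were exposed to drug or DMSO for 24 h. Lysed in 50 mM Tris pH 7.4, 150 mM NaCl, 1% NP-40, with protein measured by BCA. 20–100 µg run on SDS-PAGE and blotted to nitrocellulose. Probed with cleaved-protein antibodies and peroxidase secondary at 1:5,000, with β-actin as loading control.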

[4] = biological target: Heat shock protein HSP 90-beta (Homo sapiens) (UniProt P08238); test: Inhibition of HSP90-mediated antiapoptotic activity in human SKBR3 cells assessed as induction of caspase-9 cleavage at 400 uM after 24 hrs by Western blot analysis; format: cell-based; settings: SK-BR-3
Outline: (§2)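 SKBr3 cells at 60–70% confluence were exposed to drug or DMSO vehicle. Lysis was in 50 mM Tris pH 7.4, 150 mM NaCl, 1% NP-40, with protein measured by BCA. Lysates of 20–100 µg were run on SDS-PAGE, blotted to nitrocellulose, probed with primary antibodies and detected with a peroxidase-conjugated secondary (1:5,000). Loading was checked with β-actin or PI(3)K p85.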

[5] = biological target: Heat shock protein HSP 90-beta (Homo sapiens) (UniProt P08238); test: Inhibition of HSP90-mediated antiapoptotic activity in human SKBR3 cells assessed as induction of cell growth arrest at 50 uM after 24 hrs by propidium iodide staining-based flow cytometry; settings: SK-BR-3
[6] = biological target: Heat shock protein HSP 90-beta (Homo sapiens) (UniProt P08238); test: Inhibition of HSP90-mediated antiapoptotic activity in human MCF7 cells assessed as induction of caspase-3 cleavage at 400 uM after 24 hrs by Western blot analysis; format: cell-based
[7] = biological target: Heat shock protein HSP 90-beta (Homo sapiens) (UniProt P08238); test: Inhibition of HSP90-mediated antiapoptotic activity in human NCI-H526 cells assessed as increase in caspase-3 activity at 10 uM after 72 hrs by fluorescence assay in presence of caspase-9 inhibitor Z-LEHD-FMK; format: cell-based
Outline: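 NCI-H526 cells pretreated with Z-LEHD-FMK (100 µM), then exposed to 10 µM for 72 h. Caspase-3 activation read by Z-DEVD-R110 fluorescence. Caspase-3 and PARP cleavage read by western blot. n = 3.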

[8] = biological target: Heat shock protein HSP 90-beta (Homo sapiens) (UniProt P08238); test: Effect on HSP90-mediated Bcl-XL expression in human NCI-H526 cells at 25 uM after 24 hrs by Western blot analysis; format: cell-based
Outline: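 NCI-H526 cells were exposed for 24 h to drug or DMSO vehicle. Lysates were made in 50 mM Tris pH 7.4, 150 mM NaCl, 1% NP-40 and quantified by BCA. Western blot used 20–100 µg protein per lane, with β-actin as loading control.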

[9] = system: NCI-H526; test: Inhibition of HSP70-mediated antiapoptotic activity in human NCI-H526 cells assessed as induction of caspase-3 cleavage after 24 hrs by Western blot analysis; format: cell-based
Outline: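 NCI-H526 cells were treated for 24 h. PARP and caspase-3 cleavage were read by western blot of lysates in Tris/NaCl/NP-40 buffer. Apaf-1 complexes were immunoprecipitated with Apaf-1 antibody, using control IgG, then blotted.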

[10] = biological target: Heat shock protein HSP 90-beta (Homo sapiens) (UniProt P08238); test: Inhibition of HSP90-mediated antiapoptotic activity in human SKBR3 cells assessed as induction of caspase-3 cleavage at 50 uM after 24 hrs by Western blot analysis; format: cell-based; settings: SK-BR-3; outline: as §2
[11] = biological target: Heat shock protein HSP 90-beta (Homo sapiens) (UniProt P08238); test: Inhibition of HSP90-mediated antiapoptotic activity in human NCI-H526 cells assessed as reduction in BAD phosphorylation at 10 uM after 24 hrs by Western blot analysis; format: cell-based
[12] = biological target: Heat shock protein HSP 90-beta (Homo sapiens) (UniProt P08238); test: Inhibition of HSP90-mediated antiapoptotic activity in human NCI-H526 cells assessed as subG1 accumulation at 2.5 uM after 72 hrs by propidium iodide staining-based flow cytometry; format: cell-based
Outline: (§3)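 SCLC cells treated for 72 h with graded doses. Mitochondrial membrane potential read by flow cytometry after JC-1 staining, with green-only emission indicating depolarization. Sub-G1 DNA content read after propidium iodide staining. CCCP used as positive control. n = 3 repeat experiments.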

[13] = biological target: Heat shock protein HSP 90-beta (Homo sapiens) (UniProt P08238); test: Inhibition of HSP90-mediated antiapoptotic activity in human NCI-H69 cells assessed as increase in apoptotic cell population at 0.2 to 1 uM after 72 hrs by FACS analysis relative to control; format: cell-based
[14] = biological target: Heat shock protein HSP 90-beta (Homo sapiens) (UniProt P08238); test: Inhibition of HSP90-mediated antiapoptotic activity in human NCI-H526 cells assessed as disruption of protein-Apaf-1 complex at 50 uM after 24 hrs by Western blot analysis; format: cell-based
Outline: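 NCI-H526 cells treated for 24 h with vehicle or inhibitors (20 µM or 50 µM). Proteins isolated with Apaf-1-specific antibody and whole lysates analysed by western blot. n = 3.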

[15] = biological target: Heat shock protein HSP 90-beta (Homo sapiens) (UniProt P08238); test: Inhibition of HSP90-mediated antiapoptotic activity in human NCI-H187 cells assessed as subG1 accumulation at 15 uM after 72 hrs by propidium iodide staining-based flow cytometry; format: cell-based; outline: as §3
[16] = biological target: Heat shock protein HSP 90-beta (Homo sapiens) (UniProt P08238); test: Inhibition of HSP90-mediated antiapoptotic activity in human NCI-H526 cells assessed as induction of caspase-2 cleavage at 10 uM after 24 hrs by Western blot analysis; format: cell-based; outline: as §1
[17] = biological target: Heat shock protein HSP 90-beta (Homo sapiens) (UniProt P08238); test: Inhibition of HSP90-mediated antiapoptotic activity in human NCI-H526 cells assessed as subG1 accumulation at 15 uM after 72 hrs by propidium iodide staining-based flow cytometry; format: cell-based; outline: as §3
[18] = system: SK-BR-3; test: Inhibition of HSP70-mediated antiapoptotic activity in human SKBR3 cells assessed as induction of PARP cleavage after 24 hrs by Western blot analysis; format: cell-based
Outline: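 SKBr3 cells were treated for 24 h. Lysates were probed by western blot for caspase-3 and PARP cleavage. Apaf-1 complexes were pulled down with Apaf-1 antibody (with control IgG) and immunoblotted.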

[19] = biological target: Heat shock protein HSP 90-beta (Homo sapiens) (UniProt P08238); test: Inhibition of HSP90-mediated antiapoptotic activity in human NCI-H526 cells assessed as reduction in BAD phosphorylation at 50 uM after 24 hrs by Western blot analysis; format: cell-based
[20] = biological target: Heat shock protein HSP 90-beta (Homo sapiens) (UniProt P08238); test: Inhibition of HSP90-mediated antiapoptotic activity in human NCI-H526 cells assessed as induction of Akt degradation at 10 uM after 24 hrs by Western blot analysis; format: cell-based
[21] = biological target: Heat shock protein HSP 90-beta (Homo sapiens) (UniProt P08238); test: Inhibition of HSP90-mediated antiapoptotic activity in human SKBR3 cells assessed as induction of cell growth arrest at 20 uM after 24 hrs by propidium iodide staining-based flow cytometry; settings: SK-BR-3
[22] = biological target: Heat shock protein HSP 90-beta (Homo sapiens) (UniProt P08238); test: Inhibition of HSP90-mediated antiapoptotic activity in human NCI-H526 cells assessed as subG1 accumulation at 25 uM after 72 hrs by propidium iodide staining-based flow cytometry; format: cell-based; outline: as §3
[23] = biological target: Heat shock protein HSP 90-beta (Homo sapiens) (UniProt P08238); test: Inhibition of HSP90-mediated antiapoptotic activity in human NCI-H526 cells assessed as increased association between caspase-9 and Apaf-1 at 20 uM after 1 hr by Western blot analysis

Chain of Heat shock protein HSP 90-beta (Homo sapiens) (P08238 whole entry): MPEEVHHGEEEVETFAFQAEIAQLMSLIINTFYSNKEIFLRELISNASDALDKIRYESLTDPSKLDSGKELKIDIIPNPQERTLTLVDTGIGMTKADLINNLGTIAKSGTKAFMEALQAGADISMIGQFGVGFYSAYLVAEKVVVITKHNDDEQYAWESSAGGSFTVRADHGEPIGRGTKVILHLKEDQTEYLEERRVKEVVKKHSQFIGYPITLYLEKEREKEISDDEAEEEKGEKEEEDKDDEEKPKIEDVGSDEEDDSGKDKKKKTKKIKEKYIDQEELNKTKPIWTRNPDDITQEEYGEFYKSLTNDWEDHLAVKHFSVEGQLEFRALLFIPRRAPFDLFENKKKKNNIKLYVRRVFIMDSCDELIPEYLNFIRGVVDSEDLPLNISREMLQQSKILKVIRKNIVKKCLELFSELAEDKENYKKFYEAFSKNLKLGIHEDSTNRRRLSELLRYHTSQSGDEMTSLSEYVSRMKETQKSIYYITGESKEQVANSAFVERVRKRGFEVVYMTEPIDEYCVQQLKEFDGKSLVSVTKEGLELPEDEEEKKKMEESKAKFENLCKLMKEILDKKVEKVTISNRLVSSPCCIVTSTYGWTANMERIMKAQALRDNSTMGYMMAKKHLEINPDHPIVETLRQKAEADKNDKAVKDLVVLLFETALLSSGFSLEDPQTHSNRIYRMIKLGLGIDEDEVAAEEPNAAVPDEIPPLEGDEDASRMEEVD

Compound: O=CN1CC/C(=C/c2ccc3c(c2)OCO3)C1=O
- inhibition [1]: Active
- Activity [2]: inactive
- Activity [3]: inactive
- Activity [4]: inactive
- Activity [5]: inactive
- Activity [6]: inactive
- Activity [7]: inactive
- Activity [8]: inactive
- inhibition [9]: inactive
- Activity [10]: inactive
- Activity [11]: inactive
- Activity [12]: inactive
- Activity [13]: inactive
- Activity [14]: inactive
- Activity [15]: inactive
- Activity [16]: inactive
- Activity [17]: inactive
- inhibition [18]: Active
- Activity [19]: inactive
- Activity [20]: inactive
- Activity [21]: inactive
- Activity [22]: inactive
- Activity [23]: inactive

Source: ChEMBL document CHEMBL1240328, “Selective compounds define Hsp90 as a major inhibitor of apoptosis in small-cell lung cancer” (Nat Chem Biol, 2007)
